Assay results published in ChEMBL document CHEMBL4513216, “Probing the Open Global Health Chemical Diversity Library for Multistage-Active Starting Points for Next-Generation Antimalarials” (ACS Infect Dis, 2020).

Test: Toxicity liver stage against HepG2, at 10uM
Format: cell-based
Design: test concentration 10 uM, cell line HepG2-A16-CD81EGFP
Details: human, HepG2-A16-CD81EGFP cells; read-out: INHIBITION
Method in brief: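 Uninfected HepG2-A16-CD81EGFP cells, 3 × 10^3 per well, 1536-well, plated on prespotted compound at 10 μM final, parasite-free screening media added to match infected plates; puromycin 10 μM positive, DMSO 0.5% negative; run in parallel with 48 h PbLuc assay at 37 °C, 5% CO2; viability by CellTiter-Glo luminescence, normalized to controls.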

Compound	cytotoxicity at 10 µM
CCOc1nc2cnccc2n(CC(=O)NCCc2ccccc2)c1=O	-6.29%
Cc1c(C(=O)N2CCN(c3ncccn3)CC2)n(C)c2ccc(Cl)cc12	3.99%
CCn1ncc(CN2CCN(C(=O)Cn3cc(Br)c(C)n3)CC2)c1C	0.301%
NC(=O)CN1CCC(c2csc(Nc3cnccn3)n2)CC1	-2.19%
Cc1cc(C)nc(Nc2nccnc2C2CCCN(CCO)C2)n1 (stereo not given)	-0.0399%
COc1ncc(CN2C[C@@H]3C[C@@H](O)CN3C[C@@H]2Cc2ccccc2)cn1	-6.86%
CCC(=O)NC(Cc1cc(N(C)C)nc(C2CC2)n1)c1ccccc1 (stereo not given)	0.301%
O[C@H]1CCN(CCCOc2ccccc2F)C[C@@]12CCCO2	1.14%
COCCc1ncc(CNC2(c3ccc(Cl)cc3Cl)CC2)cn1	-15.8%
CN(C)C(=O)CN1CCCC1c1nc(N)ncc1-c1ccc(F)cc1 (stereo not given)	-8.94%
O=C(c1cccs1)N1CCc2c(nc(N3CCCC3)[nH]c2=O)C1	-16.3%
O=S(=O)(Cc1ccccc1)CC(O)Cn1cccn1 (stereo not given)	3.4%
COCc1nnc(-c2cccc(C(=O)N(C(C)C)C3CCC3)c2)o1	1.51%
CCc1nnc(CN2CCC(c3nc4cc(Cl)ccc4o3)CC2)o1	-0.956%
CC(CNC(=O)c1cc(Cl)ccc1F)N1CCCC1 (stereo not given)	-4.43%
O=C(NCCc1nnc2n1CCC2)NCC1(c2ccccc2F)CC1	0.833%
COc1ccc(CNC(=O)NC2CCN(C)CC2)c(C(F)(F)F)c1	-12.2%
COc1ccc(NC(=O)C2CC2)cc1OCc1cccnc1	-50.5%
CN1CCC(C)(CNC(=O)c2ccc(SCc3cccnc3)cc2)CC1	12.4%
COc1cccc(F)c1C(C)NC(=O)NCc1ccnc(C)n1 (stereo not given)	-10.9%
CN(c1ccc(C#N)cn1)C1CCCN(Cc2noc(C3CC3)n2)C1 (stereo not given)	-17.2%
CN(C)c1cccc(CNCc2ccc(N3CCOCC3)cc2)c1	11.3%
COc1ccccc1CCN(C)Cc1nc(N)nc(N(C)C)n1	6.96%
C[S+]([O-])c1nncn1CC(=O)c1ccc(Cl)c(Cl)c1 (stereo not given)	-4.34%
O=C(Nc1nc2c(s1)CCC2)c1cccnc1N1CCOCC1	8.5%
CCc1ncnc2c1CCN(S(=O)(=O)CC)CC2	-105%
Cn1cccc1C(=O)NCc1cn2c(n1)CN(S(=O)(=O)C1CC1)CC2	-114%

Compound	cytotoxicity at 10 µM
CC(C)NC(=O)N1CCc2nc(C(=O)NCc3ccccc3)sc2CC1	4.17%
O=C(c1ccoc1)N1CC[C@@H]2O[C@H](COCc3ccccn3)CC[C@@H]21	5.48%
Cc1cc(CN2CC[C@H]3C[C@H](C)O[C@@H]3C2)no1	-1.42%
COc1ccc(CN2CCCC(N3CCCC3)C2)cc1Cn1cncn1 (stereo not given)	7.33%
C[C@@H]1CN(c2nc3c(cc2C(N)=O)CCC3)C[C@@]1(O)C1CCC1	-3.98%
COC(=O)CNC(=O)C1(N(C)Cc2ccccc2)Cc2ccccc2C1	3.82%
CC1=C(CCN2C[C@H](O)[C@@H](N3CCOCC3)C2)C(C)(C)CCC1	-0.128%
CN(CCc1ccccc1)C(=O)c1cc(CN2CCC(O)CC2)on1	-2.92%
CN[C@@H](C)C(=O)N(Cc1cccc(C)c1)Cc1ccccc1OC	-39.5%
CC(C)C1CN(c2cnccn2)CCC(=O)N1Cc1ccc(F)cc1 (stereo not given)	3.67%
CC(C)=CCN1CCN(C(=O)CSc2ccccn2)[C@H]2CS(=O)(=O)C[C@H]21	4.97%
Cc1c[nH]c(C(=O)N2CCC(c3nnc(CN(C)CCO)n3C)CC2)c1	-3.52%
C[C@@H]1CN(C(=O)CCCn2nnc(-c3ccc(F)cc3)n2)C[C@]1(C)O	14.2%
O=C(NCC(F)(F)F)C(c1cccnc1)N1CCCC1 (stereo not given)	2.26%
Cc1cc(C)n(C2CN(c3nc(N)nc4c3CCCC4)C2)n1	-44.4%
CCCn1ccnc1-c1nccn1CCN(C)C	-1.04%
Cn1ccnc1-c1ccc(NCCC2COc3ccccc3O2)nn1 (stereo not given)	9.56%
CCC(C)Nc1ccc(-c2nc(-c3cccc(OC)c3OC)no2)cn1 (stereo not given)	24.8%
CC(C)CCn1cc(C(C(=O)O)N2CCCN(C3CCCC3)CC2)cn1 (stereo not given)	-5.84%
CNS(=O)(=O)c1ccc(CN2CCCN(CC(C)C)CC2)cc1	4.03%
COCCCN1CC2(CCC1=O)CCN(Cc1cc(C)no1)CC2	4.08%
Cc1c(C(=O)N2CCC3(CCC(=O)N(CCN(C)C)C3)CC2)ccn1C	-4.06%
CS(=O)(=O)c1ccc(CN2CCCCC2c2cccc(F)c2)cc1 (stereo not given)	-17.4%
Cn1cc(CN2CCC(CCC(=O)Nc3ccccc3Cl)CC2)cn1	-2.98%
Cc1nccn1CCC1CCN(C(=O)C2CC3(CCNCC3)CN2)CC1 (stereo not given)	-1.64%
O=C(O)C1(Oc2ccc3ccccc3c2)CCN(c2ccncc2)CC1	0.542%
COCC(=O)N1CCc2cccc(S(=O)(=O)N3CCOCC3)c2C1	-5.42%

Compound	cytotoxicity at 10 µM
Cc1cc(-c2cc(-c3cc(CC(=O)O)cs3)nc(N)c2C#N)oc1C	-6.25%
COC1CCCN(C2CCN(c3cccc(-c4csc(C)n4)c3)CC2)C1 (stereo not given)	0.929%
CC(=O)NCC(=O)N1Cc2c(-c3cccc(C)c3)nc(N)nc2C1C (stereo not given)	7.66%
Cc1c(Cn2c(=O)cnc3ccccc32)cnn1C	-0.473%
Nc1cc(O)nc(CCNC(=O)CC[C@@H]2CCCN3CCCC[C@H]23)n1	-1.89%
c1cc(C2CCN(c3ncnc4c3CCNCC4)CC2)ccn1	8.33%
CCCC1(CO)CCCN(C(=O)CCCn2nc(C)cc2C)C1 (stereo not given)	-9.53%
CC(C)(C)OC(=O)NC1CCCN(Cc2cccc(O)c2)C1 (stereo not given)	-45.3%
CN(Cc1cc[nH]n1)C(=O)c1cccc(CCC(C)(C)O)c1	-0.0174%
Cc1ccc(=O)n(CC2(O)CCN(Cc3ccsc3)CC2)n1	0.642%
O=C(CN1CCOC(Cn2cncn2)C1)NCc1cccs1 (stereo not given)	-10.2%
CC(NC(=O)CCCc1nc(C(C)(C)C)no1)c1ccccn1 (stereo not given)	-5.81%
COc1cccc(S(=O)(=O)NC(=O)COC2CCCC2)c1	-7.1%
CCc1nc(C2CCCN2CC(=O)Nc2nncs2)no1 (stereo not given)	-9.47%
Cn1ccnc1CN1CCN(Cc2ccccc2C#N)CC1	-3.83%
Cc1cnn(CC2CCCN2C(=O)c2ccc(C(N)=O)cn2)c1 (stereo not given)	-4.64%
O=C(Cn1cnc(NC(=O)CC2CCCC2)n1)NCc1ccccc1	-4.1%
Cc1noc2ncc(C(=O)N3CCCC3c3ccncc3)cc12 (stereo not given)	-5.66%
Cc1cc(NC(=O)NCC(C)N2CCc3ccccc32)no1 (stereo not given)	-6.34%
CN(C)C(=O)[C@H]1C[C@@H]2CCN(Cc3ccoc3)C[C@@H]2O1	-99.7%
CCCN1CC[C@@H]2[C@@H](CO[C@H]2CNC(=O)c2nccn2C)C1	-111%
c1ccc(CCNc2cccc(C3CCCNC3)n2)cc1 (stereo not given)	-3.18%
CN(C)S(=O)(=O)N1CC[C@]2(C[C@H](Oc3ncccc3F)CO2)C1	2.47%
Nc1cnn(CC(=O)N2CCCCC2)c1	-3.15%
CCN(C)c1ncnc2c1CCN(Cc1ccc(OC)cc1)CC2	9.88%
O=c1cc(CN2C[C@@H]3CC[C@H]2CN(Cc2ccccc2)C3)[nH]c(=O)[nH]1	8.89%
